Data from ChEMBL document CHEMBL3779820, “Discovery of a Novel Inhibitor of Histone Lysine-Specific Demethylase 1A (KDM1A/LSD1) as Orally Active Antitumor Agent” (J Med Chem, 2016).

Tests used:
[1] = biological target: T1, Amine oxidase [flavin-containing] A (Homo sapiens, UniProt P21397); test: Inhibition of human recombinant MAOA expressed in Pichia pastoris preincubated for 15 mins measured after 30 mins by bioluminescent-coupled assay
T1 sequence (P21397 whole entry): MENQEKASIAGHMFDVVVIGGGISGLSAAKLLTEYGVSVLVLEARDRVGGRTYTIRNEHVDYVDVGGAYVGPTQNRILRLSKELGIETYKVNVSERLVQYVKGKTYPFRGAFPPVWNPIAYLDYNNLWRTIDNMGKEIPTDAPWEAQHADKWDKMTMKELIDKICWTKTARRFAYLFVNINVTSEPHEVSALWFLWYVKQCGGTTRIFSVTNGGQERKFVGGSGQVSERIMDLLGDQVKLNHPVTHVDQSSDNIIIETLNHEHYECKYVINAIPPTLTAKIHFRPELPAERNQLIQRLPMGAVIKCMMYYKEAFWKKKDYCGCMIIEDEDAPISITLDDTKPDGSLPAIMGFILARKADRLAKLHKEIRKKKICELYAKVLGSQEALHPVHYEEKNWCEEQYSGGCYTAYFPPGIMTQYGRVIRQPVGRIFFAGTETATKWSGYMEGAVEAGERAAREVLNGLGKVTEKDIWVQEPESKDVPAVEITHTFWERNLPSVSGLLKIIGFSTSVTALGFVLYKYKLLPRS
How it was run: (§1)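 Human recombinant KDM1A/CoREST, KDM1B, MAO A and MAO B used as enzyme sources; compounds incubated with the enzyme and results expressed as IC50.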

[2] = biological target: LSD1/CoREST complex (Homo sapiens, UniProt O60341); test: Inhibition of human recombinant KDM1A/CoREST expressed in Escherichia coli using mono-methylated H3-K4 peptide as substrate assessed as H2O2 release preincubated for 15 mins followed by substrate addition measured for 12 mins by fluorescence-based microplate reader analysis; how it was run: as §1
[3] = biological target: T2, Amine oxidase [flavin-containing] B (Homo sapiens, UniProt P27338); test: Inhibition of human recombinant MAOB expressed in Pichia pastoris preincubated for 15 mins measured after 30 mins by bioluminescent-coupled assay; how it was run: as §1
T2 sequence (P27338 whole entry): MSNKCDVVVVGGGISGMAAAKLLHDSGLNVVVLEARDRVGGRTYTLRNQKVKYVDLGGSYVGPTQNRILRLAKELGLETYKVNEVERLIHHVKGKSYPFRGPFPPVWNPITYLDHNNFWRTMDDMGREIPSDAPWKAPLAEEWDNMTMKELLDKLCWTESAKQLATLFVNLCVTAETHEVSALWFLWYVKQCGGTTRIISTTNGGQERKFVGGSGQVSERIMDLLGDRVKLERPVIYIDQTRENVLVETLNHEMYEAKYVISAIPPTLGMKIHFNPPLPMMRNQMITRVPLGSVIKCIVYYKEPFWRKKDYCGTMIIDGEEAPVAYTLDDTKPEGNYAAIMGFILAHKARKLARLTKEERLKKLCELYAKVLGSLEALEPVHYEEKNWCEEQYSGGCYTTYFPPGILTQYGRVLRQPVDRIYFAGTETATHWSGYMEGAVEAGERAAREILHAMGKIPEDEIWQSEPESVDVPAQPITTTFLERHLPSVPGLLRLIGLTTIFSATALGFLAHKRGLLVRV

[4] = biological target: T3, Lysine-specific histone demethylase 2 (Homo sapiens, UniProt Q8NB78); test: Inhibition of KDM1B (unknown origin)
T3 sequence (Q8NB78 whole entry): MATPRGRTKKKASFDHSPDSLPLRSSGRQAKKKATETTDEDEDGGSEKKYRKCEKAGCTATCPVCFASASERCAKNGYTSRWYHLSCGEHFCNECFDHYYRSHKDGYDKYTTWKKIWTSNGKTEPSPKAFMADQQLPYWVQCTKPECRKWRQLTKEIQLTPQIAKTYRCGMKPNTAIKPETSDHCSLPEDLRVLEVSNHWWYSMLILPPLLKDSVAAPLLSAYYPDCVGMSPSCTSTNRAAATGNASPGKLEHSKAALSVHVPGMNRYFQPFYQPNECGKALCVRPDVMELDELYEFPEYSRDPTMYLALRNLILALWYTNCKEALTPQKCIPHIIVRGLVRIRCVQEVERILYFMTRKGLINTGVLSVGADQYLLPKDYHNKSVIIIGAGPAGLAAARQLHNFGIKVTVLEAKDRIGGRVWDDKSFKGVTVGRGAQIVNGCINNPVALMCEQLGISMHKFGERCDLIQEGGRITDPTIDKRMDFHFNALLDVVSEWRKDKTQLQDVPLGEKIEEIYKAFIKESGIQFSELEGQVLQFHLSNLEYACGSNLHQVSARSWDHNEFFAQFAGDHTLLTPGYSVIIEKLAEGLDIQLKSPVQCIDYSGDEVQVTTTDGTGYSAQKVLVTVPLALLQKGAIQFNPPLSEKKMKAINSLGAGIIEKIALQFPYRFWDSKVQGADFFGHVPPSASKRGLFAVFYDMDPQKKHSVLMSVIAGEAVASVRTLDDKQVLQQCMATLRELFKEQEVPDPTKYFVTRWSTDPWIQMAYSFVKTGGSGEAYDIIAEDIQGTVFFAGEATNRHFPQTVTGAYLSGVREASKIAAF

[5] = Tmax in CD1 mouse at 15 mg/kg, po administered as single dose; assay type: ADME, organism-based; conditions: in vivo
How it was run: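 Single dose to CD1 mice: 5 mg/kg iv in 5% glucose with 10% tween 80, or 15 mg/kg orally in 5% glucose with 40% PEG. Plasma parameters derived from concentration–time profiles.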

[6] = biological target: Lysine-specific histone demethylase 1A (Homo sapiens) (UniProt O60341); test: Inhibition of KDM1A in human NB4 cells assessed as increase in GFI1B mRNA expression at biochemical IC50 measured after 24 hrs by RT-PCR analysis relative to control; assay type: cell-based; conditions: NB-4
[7] = biological target: Lysine-specific histone demethylase 1A (Homo sapiens) (UniProt O60341); test: Inhibition of KDM1A in human NB4 cells assessed as increase in CD11b mRNA expression at biochemical IC50 measured after 24 hrs by RT-PCR analysis relative to control; assay type: cell-based; conditions: NB-4
[8] = Anticlonogenic activity against 129sv mouse APL blast cells assessed as inhibition of colony formation of cells at 0.25 uM measured after 7 days relative to control; assay type: functional; conditions: 168 h
[9] = species on record: Homo sapiens; test: Selectivity ratio of IC50 for human recombinant MAOA expressed in Pichia pastoris to IC50 for human recombinant KDM1A/CoREST expressed in Escherichia coli

Row | IC50 [1] | IC50 [2] | IC50 [3] | IC50 [4] | Tmax [5] | fold change (FC) [6] | fold change (FC) [7] | Ratio IC50 [9] | Structure (SMILES) | inhibition at 0.25 µM [8]
1 | 25 nM | 42.6 nM | > 100000 nM | 11600 nM |  |  |  |  | N[C@@H]1C[C@H]1c1ccc(NC(=O)c2cccc(NC(=O)OCc3ccccc3)c2)cc1 (racemic) | 
2 |  | 189 nM |  |  | 12 h |  |  |  | CN1CCN(c2ccc(C(=O)Nc3ccc([C@@H]4C[C@H]4N)cc3)cc2)CC1.Cl.Cl (racemic) | 
3 | 54.8 nM | 61.5 nM | 600 nM | 74700 nM |  |  |  |  | N[C@@H]1C[C@H]1c1ccc(NC(=O)c2ccc(N3CCOCC3)cc2)cc1 (racemic) | 
4 |  | 51.2 nM |  |  | 18 h | 4.1 | 3.4 |  | CN1CCC(c2ccc(C(=O)Nc3ccc([C@@H]4C[C@H]4N)cc3)cc2)CC1.Cl (racemic) | 
5 |  |  |  |  |  | 4.9 | 3.2 |  | CN1CCN(c2ccc(C(=O)Nc3ccc([C@@H]4C[C@H]4N)cc3)cc2)CC1 (racemic) | 
6 | 193 nM | 61.4 nM | 62900 nM | 5700 nM |  | 4.8 | 3.8 |  | N[C@@H]1C[C@H]1c1ccc(NC(=O)c2ccc(N3CCOCC3)c(NC(=O)OCc3ccccc3)c2)cc1 (relative stereo) | 59%
7 |  | 308 nM |  |  |  |  |  |  | N[C@@H]1C[C@H]1c1ccc(NC(=O)c2ccc(N3CCCCC3)c(NC(=O)OCc3ccccc3)c2)cc1 (relative stereo) | 
8 | 1000 nM |  | > 100000 nM | 4300 nM |  | 4.5 | 3 | > 10 | CN1CCN(c2ccc(C(=O)Nc3ccc([C@@H]4C[C@H]4N)cc3)cc2NC(=O)OCc2ccccc2)CC1 (relative stereo) | 57%
9 | 345 nM |  | 27800 nM | 14900 nM |  | 5.6 | 3.2 |  | N[C@@H]1C[C@H]1c1ccc(NC(=O)c2ccc(NC(=O)OCc3ccccc3)c(N3CCOCC3)c2)cc1 (relative stereo) | 57%
